The text below walks through data of ChEMBL document CHEMBL1671691 (Antimicrob Agents Chemother, 2010).

Test [1] deals with Influenza B virus. As to the kind of experiment: microbe, parasite or virus in culture. The following applies: B/Memphis/20/96, MDCK, 72 h.
The test system of test [2] is Influenza A virus. The test can be described thus: Antiviral activity against adamantane-, zanamivir-susceptible oseltamivir-resistant Influenza A virus (A/Georgia/20/2006(H1N1)) harboring neuraminidase H274Y mutant infected in MDCK cells assessed as inhibition of viral replication after 3 days by microscopic analysis using crystal violet stain. It counts as functional, organism-based. In a few lines: (§1)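 Confluent MDCK-ATCC monolayers infected with virus diluted to give 15–45 plaques/well. Adsorption 1 h at 37°C without drug, then washed. Overlaid with 0.8% agarose in MEM containing drug plus TPCK-trypsin: 3 μg/ml for seasonal viruses, 2 μg/ml for 2009 A(H1N1). Incubated 3 days at 37°C, 5% CO2. Ethanol-fixed, crystal violet-stained, plaques counted. EC50 by curve fit; duplicates on three occasions, mean ± SD.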

The test system of test [3] is Influenza A virus. As to the kind of experiment: Antiviral activity against adamantane-resistant zanamivir-,oseltamivir-susceptible Influenza A virus (A/Florida/01/2009(H3N2)) harboring M2 S31N mutant infected in MDCK cells assessed as inhibition of viral replication after 3 days by microscopic analysis using crystal violet stain. It counts as functional, organism-based. The gist of the method: as §1

For test [4], the system named is Influenza B virus. The test can be described thus: Antiviral activity against oseltamivir-susceptible zanamivir-, adamantane-resistant Influenza B virus B/Memphis/20/1996 harboring neuraminidase R152K mutant infected in MDCK cells assessed as inhibition of viral replication after 3 days by microscopic analysis using crystal violet stain. It counts as functional, cell-based, B/Memphis/20/96.

In test [5] the test system is Influenza A virus. The test can be described thus: Antiviral activity against oseltamivir-susceptible zanamivir-, adamantane-resistant Influenza A virus (A/Texas/12/2007 (clone)(H3N2)) harboring neuraminidase E119I mutant and harboring M2 S31N mutant infected in MDCK cells assessed as inhibition of viral replication after 3 days by microscopic analysis using crystal violet stain. It counts as functional, organism-based, Influenza A virus (A/Texas/12/2007(H3N2)).

Test [6] relates to Influenza A virus. As to the kind of experiment: Antiviral activity against adamantane-resistant zanamivir-,oseltamivir-susceptible Influenza A virus (A/Washington/01/2007(H3N2)) harboring M2 S31N mutant infected in MDCK cells assessed as inhibition of viral replication after 3 days by microscopic analysis using crystal violet stain. It counts as functional, organism-based. The gist of the method:
as §1

`NC(=O)c1ncn([C@@H]2O[C@H](CO)[C@@H](O)[C@H]2O)n1` [RIBAVIRIN]: the EC50 (as a rule, the midpoint of the concentration-response curve) was found to be 13.9 µM in the test on Influenza B virus [1]; 19.7 µM with Influenza A virus [2]; 20.9 µM in the test on Influenza A virus [3]; 25 µM in the test with Influenza B virus [4]; 46.7 µM with Influenza A virus [5]; 35.6 µM with Influenza A virus [6].
